In brackets after ≈: the same amount, converted by molar mass.
Experiments:
[1] = tested on: Aspergillus ochraceus; experiment: Antifungal activity against Aspergillus ochraceus ATCC 12066 after 72 hrs by serial dilution technique; type: functional; conditions: ATCC 12066, 72 h
Procedure, shortened: (§1)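 Modified microdilution in 96-well plates. Fungi were kept on malt agar at 4 °C. Spores were washed off in sterile 0.85% saline with 0.1% Tween 80. Compounds were dissolved at 1 mg/ml in 5% DMSO with 0.1% Tween 80 and added to malt broth with inoculum. Plates were shaken at 160 rpm for 72 h at 28 °C. Duplicate, repeated three times.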

[2] = tested on: Enterococcus faecalis; experiment: Antibacterial activity against Enterococcus faecalis isolated from human incubated for 24 hrs followed by serial sub-cultivation for 24 hrs by microdilution; type: functional
Procedure, shortened: (§2)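 MBC: after the 24 h LB broth microdilution (1.0 × 10⁴ CFU per well, 160 rpm), wells were serially sub-cultured into fresh broth plates and incubated a further 24 h. MBC is the lowest concentration with no visible growth, taken as 99.5% killing of the original inoculum. Duplicate, repeated three times.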

[3] = tested on: Talaromyces funiculosus; experiment: Antifungal activity against Penicillium funiculosum ATCC 36839 incubated for 72 hrs followed by serial sub-cultivation for 72 hrs by serial dilution technique; type: functional; conditions: ATCC 36839, 72 h
Procedure, shortened: (§3)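 MFC: material from 72 h malt broth microdilution wells was serially sub-cultured into fresh broth plates and incubated a further 72 h at 28 °C. Fungicidal concentration is taken from growth after sub-culture. Duplicate, repeated three times.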

[4] = tested on: Candida albicans; experiment: Ratio of bifonazole to compound for Candida albicans isolated from human; type: functional
[5] = tested on: Penicillium ochrochloron; experiment: Antifungal activity against Penicillium ochrochloron ATCC 9112 incubated for 72 hrs followed by serial sub-cultivation for 72 hrs by serial dilution technique; type: functional; conditions: ATCC 9112, 72 h; procedure, shortened: as §3
[6] = tested on: Pseudomonas aeruginosa; experiment: Ratio of ampicillin MIC to compound MIC for Pseudomonas aeruginosa ATCC 27853; type: functional
[7] = tested on: Aspergillus ochraceus; experiment: Antifungal activity against Aspergillus ochraceus after 72 hrs by serial dilution technique
[8] = tested on: Aspergillus flavus; experiment: Antifungal activity against Aspergillus flavus ATCC 9643 after 72 hrs by serial dilution technique; type: functional; conditions: ATCC 9643, 72 h; procedure, shortened: as §1
[9] = tested on: Trichoderma viride; experiment: Ratio of bifonazole to compound for Trichoderma viride IAM 5061; type: functional
[10] = tested on: Penicillium ochrochloron; experiment: Ratio of ketoconazole to compound for Penicillium ochrochloron ATCC 9112; type: functional
[11] = tested on: Penicillium ochrochloron; experiment: Antifungal activity against Penicillium ochrochloron ATCC 9112 after 72 hrs by serial dilution technique; type: functional; conditions: ATCC 9112, 72 h; procedure, shortened: as §1
[12] = tested on: Salmonella typhimurium; experiment: Antibacterial activity against Salmonella Typhimurium ATCC 13311 after 24 hrs by microdilution method; type: functional, Salmonella enterica subsp. enterica serovar Typhimurium; conditions: Salmonella enterica, ATCC 13311, 24 h
Procedure, shortened: (§4)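 Broth microdilution in 96-well plates. Bacterial suspensions were adjusted in sterile saline to 1.0 × 10⁵ CFU/ml, prepared daily and kept at 4 °C. Compound was added to LB broth with 1.0 × 10⁴ CFU per well and shaken at 160 rpm for 24 h at […] (so in the source). MIC is the lowest concentration with no visible growth under a binocular microscope. OD655 was also read. Duplicate, repeated three times.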

[13] = tested on: Trichoderma viride; experiment: Antifungal activity against Trichoderma viride IAM 5061 after 72 hrs by serial dilution technique; type: functional; conditions: IAM 5061, 72 h; procedure, shortened: as §1
[14] = tested on: Enterococcus faecalis; experiment: Antibacterial activity against Enterococcus faecalis isolated from human after 24 hrs by microdilution method; type: functional; procedure, shortened: as §4
[15] = tested on: Aspergillus ochraceus; experiment: Ratio of bifonazole to compound for Aspergillus ochraceus ATCC 12066; type: functional
[16] = tested on: Aspergillus niger; experiment: Antifungal activity against Aspergillus niger ATCC 6275 after 72 hrs by serial dilution technique; type: functional; conditions: ATCC 6275, 72 h; procedure, shortened: as §1
[17] = tested on: Micrococcus flavus; experiment: Antibacterial activity against Micrococcus flavus ATCC 10240 incubated for 24 hrs followed by serial sub-cultivation for 24 hrs by microdilution; type: functional; conditions: ATCC 10240, 24 h; procedure, shortened: as §2
[18] = tested on: Bacillus cereus; experiment: Antibacterial activity against clinical isolate of Bacillus cereus after 24 hrs by microdilution method; type: functional; procedure, shortened: as §4
[19] = tested on: Staphylococcus aureus; experiment: Antibacterial activity against Staphylococcus aureus ATCC 6538 after 24 hrs by microdilution method; type: functional; conditions: ATCC 6538, 24 h; procedure, shortened: as §4
[20] = tested on: Micrococcus flavus; experiment: Antibacterial activity against Micrococcus flavus ATCC 10240 after 24 hrs by microdilution method; type: functional; conditions: ATCC 10240, 24 h; procedure, shortened: as §4
[21] = tested on: Penicillium ochrochloron; experiment: Ratio of bifonazole to compound for Penicillium ochrochloron ATCC 9112; type: functional
[22] = tested on: Trichoderma viride; experiment: Antifungal activity against Trichoderma viride IAM 5061 incubated for 72 hrs followed by serial sub-cultivation for 72 hrs by serial dilution technique; type: functional; conditions: IAM 5061, 72 h; procedure, shortened: as §3
[23] = tested on: Talaromyces funiculosus; experiment: Antifungal activity against Penicillium funiculosum ATCC 36839 after 72 hrs by serial dilution technique; type: functional; conditions: ATCC 36839, 72 h; procedure, shortened: as §1
[24] = tested on: Aspergillus fumigatus; experiment: Antifungal activity against Aspergillus fumigatus isolated from human incubated for 72 hrs followed by serial sub-cultivation for 72 hrs by serial dilution technique; type: functional; procedure, shortened: as §3
[25] = tested on: Pseudomonas aeruginosa; experiment: Antibacterial activity against Pseudomonas aeruginosa ATCC 27853 incubated for 24 hrs followed by serial sub-cultivation for 24 hrs by microdilution; type: functional; conditions: ATCC 27853, 24 h; procedure, shortened: as §2
[26] = tested on: Aspergillus flavus; experiment: Antifungal activity against Aspergillus flavus ATCC 9643 incubated for 72 hrs followed by serial sub-cultivation for 72 hrs by serial dilution technique; type: functional; conditions: ATCC 9643, 72 h; procedure, shortened: as §3
[27] = tested on: Pseudomonas aeruginosa; experiment: Antibacterial activity against Pseudomonas aeruginosa ATCC 27853 after 24 hrs by microdilution method; type: functional; conditions: ATCC 27853, 24 h; procedure, shortened: as §4
[28] = tested on: Aspergillus fumigatus; experiment: Ratio of ketoconazole to compound for Aspergillus fumigatus isolated from human; type: functional
[29] = tested on: Candida albicans; experiment: Antifungal activity against Candida albicans isolated from human incubated for 72 hrs followed by serial sub-cultivation for 72 hrs by serial dilution technique; type: functional; procedure, shortened: as §3
[30] = tested on: Aspergillus ochraceus; experiment: Ratio of ketoconazole to compound for Aspergillus ochraceus ATCC 12066; type: functional
[31] = tested on: Aspergillus ochraceus; experiment: Antifungal activity against Aspergillus ochraceus ATCC 12066 incubated for 72 hrs followed by serial sub-cultivation for 72 hrs by serial dilution technique; type: functional; conditions: ATCC 12066, 72 h; procedure, shortened: as §3
[32] = tested on: Escherichia coli; experiment: Antibacterial activity against Escherichia coli ATCC 35210 incubated for 24 hrs followed by serial sub-cultivation for 24 hrs by microdilution; type: functional; conditions: ATCC 35210, 24 h; procedure, shortened: as §2
[33] = tested on: Listeria monocytogenes; experiment: Antibacterial activity against Listeria monocytogenes NCTC 7973 after 24 hrs by microdilution method; type: functional; conditions: NCTC 7973, 24 h; procedure, shortened: as §4
[34] = tested on: Talaromyces funiculosus; experiment: Ratio of bifonazole to compound for Penicillium funiculosum ATCC 36839; type: functional
[35] = tested on: Listeria monocytogenes; experiment: Antibacterial activity against Listeria monocytogenes NCTC 7973 incubated for 24 hrs followed by serial sub-cultivation for 24 hrs by microdilution; type: functional; conditions: NCTC 7973, 24 h; procedure, shortened: as §2
[36] = tested on: Bacillus cereus; experiment: Antibacterial activity against clinical isolate of Bacillus cereus incubated for 24 hrs followed by serial sub-cultivation for 24 hrs by microdilution; type: functional; procedure, shortened: as §2
[37] = tested on: Staphylococcus aureus; experiment: Antibacterial activity against Staphylococcus aureus ATCC 6538 incubated for 24 hrs followed by serial sub-cultivation for 24 hrs by microdilution method; type: functional; conditions: ATCC 6538, 24 h; procedure, shortened: as §2
[38] = tested on: Salmonella typhimurium; experiment: Antibacterial activity against Salmonella Typhimurium ATCC 13311 incubated for 24 hrs followed by serial sub-cultivation for 24 hrs by microdilution; type: functional, Salmonella enterica subsp. enterica serovar Typhimurium; conditions: Salmonella enterica, ATCC 13311, 24 h; procedure, shortened: as §2
[39] = tested on: Candida albicans; experiment: Antifungal activity against Candida albicans isolated from human after 72 hrs by serial dilution technique; type: functional; procedure, shortened: as §1
[40] = tested on: Aspergillus niger; experiment: Ratio of bifonazole to compound for Aspergillus niger ATCC 6275; type: functional
[41] = tested on: Escherichia coli; experiment: Antibacterial activity against Escherichia coli ATCC 35210 after 24 hrs by microdilution method; type: functional; conditions: ATCC 35210, 24 h; procedure, shortened: as §4
[42] = tested on: Aspergillus niger; experiment: Antifungal activity against Aspergillus niger ATCC 6275 incubated for 72 hrs followed by serial sub-cultivation for 72 hrs by serial dilution technique; type: functional; conditions: ATCC 6275, 72 h; procedure, shortened: as §3
[43] = tested on: Candida albicans; experiment: Ratio of ketoconazole to compound for Candida albicans isolated from human; type: functional

MIC [1]: 29.7 µM (≈ 10 µg/mL)
MIC [7]: 29.7 µM (≈ 10 µg/mL)
MIC [8]: 29.7 µM (≈ 10 µg/mL)
MIC [11]: 29.7 µM (≈ 10 µg/mL)
MIC [12]: 59.3 µM (≈ 20 µg/mL)
MIC [13]: 29.7 µM (≈ 10 µg/mL)
MIC [14]: 74.2 µM (≈ 25 µg/mL)
MIC [16]: 44.5 µM (≈ 15 µg/mL)
MIC [18]: 99.3 µM (≈ 33.5 µg/mL)
MIC [19]: 59.3 µM (≈ 20 µg/mL)
MIC [20]: 14.8 µM (≈ 4.99 µg/mL)
MIC [23]: 29.7 µM (≈ 10 µg/mL)
MIC [27]: 74.2 µM (≈ 25 µg/mL)
MIC [33]: 89 µM (≈ 30 µg/mL)
MIC [39]: 44.5 µM (≈ 15 µg/mL)
MIC [41]: 74.2 µM (≈ 25 µg/mL)
Structure (SMILES): CNc1nc(C)c(C(=O)/C=C/c2cccc(Br)c2)s1
MBC [2]: 74.2 µM (≈ 25 µg/mL)
MFC [3]: 59.3 µM (≈ 20 µg/mL)
Ratio [4]: 10
MFC [5]: 59.3 µM (≈ 20 µg/mL)
Ratio [6]: 10
Ratio [9]: 10
Ratio [10]: 10
Ratio [15]: 10
MBC [17]: 59.3 µM (≈ 20 µg/mL)
Ratio [21]: 10
MFC [22]: 59.3 µM (≈ 20 µg/mL)
MFC [24]: 59.3 µM (≈ 20 µg/mL)
MBC [25]: 74.2 µM (≈ 25 µg/mL)
MFC [26]: 74.2 µM (≈ 25 µg/mL)
Ratio [28]: 10
MFC [29]: 59.3 µM (≈ 20 µg/mL)
Ratio [30]: 10
MFC [31]: 59.3 µM (≈ 20 µg/mL)
MBC [32]: 74.2 µM (≈ 25 µg/mL)
Ratio [34]: 10
MBC [35]: 89 µM (≈ 30 µg/mL)
MBC [36]: 74.2 µM (≈ 25 µg/mL)
MBC [37]: 74.2 µM (≈ 25 µg/mL)
MBC [38]: 74.2 µM (≈ 25 µg/mL)
Ratio [40]: 10
MFC [42]: 59.3 µM (≈ 20 µg/mL)
Ratio [43]: 10
